The results in this text go back to ChEMBL document CHEMBL4321859, “Unforeseen Possibilities To Investigate the Regulation of Polyamine Metabolism Revealed by Novel C-Methylated Spermine Derivatives” (J Med Chem, 2019).

Data set [1] in a line: Drug level in human DU145 cells at 100 uM in presence of SSAO inhibitor aminoguanidine after 3 days by HPLC method. It counts as ADME, cell-based. Particulars: du-145, 72 h; call rule not given here. In outline:
(§1)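 DU145 cells exposed to 100 μM analogue for 6 h or 3 days, with or without 1 mM aminoguanidine. Cells were lysed in 50 mM potassium phosphate pH 7.2 with EDTA, Triton X-100 and DTT. Lysate was mixed with sulphosalicylic acid containing diaminoheptane as internal standard. Polyamines, analogue and MeSpd were measured by HPLC and normalized to DNA (PicoGreen), expressed as pmol/μg DNA. Means ± SD, n = 3.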

Data set [2] in a line: Drug level in human DU145 cells assessed per ug DNA at 100 uM after 3 days by HPLC method. It counts as ADME, cell-based. The settings on record: du-145, 72 h. A digest of the protocol:
as §1

The test system of data set [3] is DU-145. The data set can be described thus: Downregulation of intracellular putrescine level in human DU145 Cells assessed per ug DNA at 100 uM after 6 hrs by HPLC method (reference value: 40 +/- 2 pmol/ug). It counts as functional. In outline:
as §1

Data set [4] has as its system DU-145. The data set can be described thus: Downregulation of intracellular spermine level in human DU145 Cells at 100 uM after 3 days by HPLC method (reference value: 102 +/- 4 pmol/ug). It counts as functional. A digest of the protocol: as §1
Data set [5] has as its system DU-145. The data set can be described thus: Cytotoxicity against human DU145 cells at 100 uM in presence of SSAO inhibitor aminoguanidine after 3 days. It counts as cell-based. Particulars: du-145, 72 h. In outline:
(§2)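 DU145 cells grown in high-glucose DMEM with 10% heat-inactivated FBS, 2 mM L-glutamine and gentamycin at 37 °C, 5% CO2. Treated 3 days with 100 μM analogue, with or without 1 mM aminoguanidine. Cells harvested by trypsinization and counted electronically (Coulter counter). Means ± SD, n = 3.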

Data set [6] relates to DU-145. The data set can be described thus: Downregulation of intracellular spermidine level in human DU145 Cells assessed per ug DNA at 100 uM after 6 hrs by HPLC method (reference value: 134 +/- 7 pmol/ug). It counts as functional. In outline:
as §1

Data set [7] has as its system DU-145. The data set can be described thus: Downregulation of intracellular N1-acetylspermidine level in human DU145 cells assessed per ug DNA at 100 uM after 6 hrs by HPLC method (Rvb < 3 pmol/ug). The format is functional. In outline:
as §1

Data set [8] deals with DU-145. Nature of the data set: Cytotoxicity against human DU145 cells at 100 uM after 3 days. It counts as cell-based. Particulars: du-145, 72 h. In outline:
as §2

A short description of data set [9]: Drug level in human DU145 cells assessed per ug DNA at 100 uM after 6 hrs by HPLC method. The format is ADME, cell-based. The settings on record: du-145, 6 h. In outline:
as §1

A short description of data set [10]: Drug metabolism in human DU145 cells at 100 uM assessed as methylspermidine metabolite level assessed per ug DNA after 3 days by HPLC method. Particulars: du-145, 72 h. The format is ADME, cell-based. A digest of the protocol: as §1
Data set [11] relates to DU-145. The data set can be described thus: Downregulation of intracellular spermidine level in human DU145 Cells assessed per ug DNA at 100 uM after 3 days by HPLC method (reference value: 123 +/- 3 pmol/ug). It counts as functional. In outline:
as §1

The test system of data set [12] is DU-145. The data set can be described thus: Downregulation of intracellular putrescine level in human DU145 Cells assessed per ug DNA at 100 uM after 3 days by HPLC method (reference value: 19 +/- 2 pmol/ug). The format is functional. In outline: as §1
The target in data set [13] is Peroxisomal N(1)-acetyl-spermine/spermidine oxidase (Homo sapiens, UniProt Q6QHF9). Nature of the data set: (§3) Inhibition of recombinant human APAO at 50 uM using N1-acetylspermidine level as substrate relative to control. The settings on record: 50 µM. A digest of the protocol: (§4)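 Competition with natural substrate at fixed 50 μM: spermine for purified bovine plasma SSAO and human recombinant SMOX, N1-acetylspermidine for human recombinant APAO. Analogue tested at 50 μM, with activity expressed relative to reaction without analogue.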

Data set [14] relates to DU-145. Nature of the data set: Downregulation of intracellular spermidine level in human DU145 Cells assessed per ug DNA at 100 uM after 3 days in presence of SSAO inhibitor aminoguanidine by HPLC method (reference value: 175 +/- 5 pmol/ug). The format is functional. A digest of the protocol: as §1
The subject of data set [15] is DU-145. Nature of the data set: Downregulation of intracellular spermine level in human DU145 Cells at 100 uM after 6 hrs by HPLC method (reference value: 106 +/- 4 pmol/ug). The format is functional. In outline:
as §1

A short description of data set [16]: Drug uptake in human DU145 cells assessed as reduction in [14C]-spermine uptake at 1 to 100 uM by competition based assay. It counts as ADME, cell-based. Particulars: du-145, 100 µM.
Data set [17] concerns DU-145. The data set can be described thus: Downregulation of intracellular spermine level in human DU145 Cells assessed per ug DNA at 100 uM after 3 days in presence of SSAO inhibitor aminoguanidine by HPLC method (reference value: 157 +/- 8 pmol/ug). The format is functional. A digest of the protocol:
as §1

The nature of data set [18]: Drug metabolism in human DU145 cells at 100 uM assessed as methylspermidine metabolite level assessed per ug DNA after 6 hrs by HPLC method. The settings on record: du-145, 6 h. The format is ADME, cell-based. In outline:
as §1

Data set [19] concerns DU-145. Nature of the data set: Downregulation of intracellular N1-acetylspermidine level in human DU145 cells assessed per ug DNA at 100 uM after 3 days by HPLC method (reference value: 3 pmol/ug). The format is functional. A digest of the protocol:
as §1

Data set [20] deals with T1, Amine oxidase [copper-containing] 3 (Bos taurus, UniProt Q9TTK6).
T1 sequence (Q9TTK6 whole entry): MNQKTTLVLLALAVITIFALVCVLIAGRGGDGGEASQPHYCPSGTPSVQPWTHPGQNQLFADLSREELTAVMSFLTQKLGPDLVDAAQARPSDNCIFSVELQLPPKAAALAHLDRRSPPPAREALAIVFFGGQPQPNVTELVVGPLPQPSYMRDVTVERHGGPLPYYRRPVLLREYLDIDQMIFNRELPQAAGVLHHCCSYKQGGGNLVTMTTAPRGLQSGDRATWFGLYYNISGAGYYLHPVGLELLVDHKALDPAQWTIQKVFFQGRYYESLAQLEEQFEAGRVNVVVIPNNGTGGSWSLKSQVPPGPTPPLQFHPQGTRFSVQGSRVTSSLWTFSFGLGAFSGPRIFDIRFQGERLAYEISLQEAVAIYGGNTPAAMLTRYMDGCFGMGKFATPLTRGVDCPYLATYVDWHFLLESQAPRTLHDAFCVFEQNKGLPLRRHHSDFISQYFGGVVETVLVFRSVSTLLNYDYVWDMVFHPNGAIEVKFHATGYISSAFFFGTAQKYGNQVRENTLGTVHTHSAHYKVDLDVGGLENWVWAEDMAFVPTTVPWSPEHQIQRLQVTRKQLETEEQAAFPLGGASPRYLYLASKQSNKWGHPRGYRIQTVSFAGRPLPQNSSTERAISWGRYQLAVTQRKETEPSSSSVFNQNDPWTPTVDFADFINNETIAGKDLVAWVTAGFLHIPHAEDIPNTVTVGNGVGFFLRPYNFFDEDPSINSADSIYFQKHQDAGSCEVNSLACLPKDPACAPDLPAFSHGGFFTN
Nature of the data set: Substrate activity at bovine plasma SSAO at 5 mM relative to spermine. It counts as ADME. The settings on record: cattle, 5000 µM. In outline:
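Purified bovine plasma SSAO given analogue as substrate at 5 mM, the same saturating concentration used for spermine. Activity compared with spermine. Means ± SD, n = 3.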

The target of data set [21] is APAO (peroxisomal N(1)-acetyl-spermine/spermidine oxidase) (Homo sapiens, UniProt Q6QHF9). The description is as §3. Particulars: recombinant human APAO, probe N1-acetylspermidine. In outline:
as §4

Data set [22] is described as follows: Drug metabolism in human DU145 cells at 100 uM assessed as methylspermidine metabolite level assessed per ug DNA in presence of SSAO inhibitor aminoguanidine after 3 days by HPLC method. It counts as ADME, cell-based. Particulars: du-145, 72 h. In outline: as §1
The test system of data set [23] is DU-145. The data set can be described thus: Downregulation of intracellular N1-acetylspermidine level in human DU145 cells assessed per ug DNA at 100 uM after 3 days in presence of SSAO inhibitor aminoguanidine by HPLC method (reference value: 3 +/- 1 pmol/ug). The format is functional. In outline:
as §1

Peroxisomal N(1)-acetyl-spermine/spermidine oxidase, sequence (Q6QHF9 whole entry): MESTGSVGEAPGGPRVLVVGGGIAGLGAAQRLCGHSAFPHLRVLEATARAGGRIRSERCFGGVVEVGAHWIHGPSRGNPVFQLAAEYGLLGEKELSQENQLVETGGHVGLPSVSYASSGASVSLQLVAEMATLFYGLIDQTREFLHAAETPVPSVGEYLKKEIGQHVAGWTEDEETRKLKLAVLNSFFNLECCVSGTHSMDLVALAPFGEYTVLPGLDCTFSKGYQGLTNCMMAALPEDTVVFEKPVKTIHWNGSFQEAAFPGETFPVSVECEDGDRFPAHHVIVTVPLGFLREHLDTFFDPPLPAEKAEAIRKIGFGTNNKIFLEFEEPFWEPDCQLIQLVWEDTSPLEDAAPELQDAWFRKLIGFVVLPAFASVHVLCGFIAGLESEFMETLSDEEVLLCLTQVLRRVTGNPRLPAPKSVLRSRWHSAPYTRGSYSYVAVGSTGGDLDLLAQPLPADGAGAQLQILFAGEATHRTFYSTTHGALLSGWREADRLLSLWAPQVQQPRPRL
APAO (peroxisomal N(1)-acetyl-spermine/spermidine oxidase), sequence (Q6QHF9 whole entry): as above

Consider `CC(CN)CNCCCCNCC(C)CN` (stereo unspecified), for which the values for the Drug uptake in data set [1], in [2] and in data set [9] were 222 pmol, 147 pmol and 59 pmol, respectively. Further, the Activity is recorded as 10 pmol in the data set with DU-145 [3]; 40 pmol in the data set with DU-145 [4]; “Non-Toxic” in the data set on DU-145 [5]; 99 pmol in the data set on DU-145 [6]; 4 pmol in the data set on DU-145 [7]; “Non-Toxic” in the data set with DU-145 [8]. Besides, the Activity in the data set with DU-145 [11] is reported as 13 pmol; in the data set with DU-145 [12], <3 pmol; in the data set on DU-145 [14], <3 pmol; in the data set with DU-145 [15] it was 76 pmol; in data set [16], “Active”; in the data set with DU-145 [17], 33 pmol. Also, the Drug metabolism in [10] worked out at 20 pmol. For the same compound, the “inhibition (INH)” value in [13] is “Not Active”.

With `NCCCNCCCCNCCCN` [SPERMINE], the Activity entry in the data set on DU-145 [5] is “Toxic”; in the data set on DU-145 [8], “Non-Toxic”; in data set [16], “Active”.

Usually inhibition stands for the drop in the measured response relative to a control, in per cent. As to `CC(CCN)NCCCCNC(C)CCN` (stereo unspecified), the Drug metabolism in [18] stood at 34 pmol; in data set [10], 116 pmol; in data set [22], 44 pmol. Besides, the Drug uptake in [1] is listed as 191 pmol; in [2], 29 pmol; in data set [9], 26 pmol. The Activity with DU-145 [19] is recorded as <3 pmol; in the data set with DU-145 [3] it was 27 pmol; in the data set with DU-145 [4] it was 69 pmol; in the data set with DU-145 [5], “Non-Toxic”; with DU-145 [6], 79 pmol; with DU-145 [7] it was 3 pmol. For the same compound, the Activity entry with DU-145 [8] is “Non-Toxic”; in data set [20], 30%; with DU-145 [11], 34 pmol; in the data set with DU-145 [12] it was 12 pmol; in the data set with DU-145 [14] it was 31 pmol; in the data set on DU-145 [15], 80 pmol. In addition, the Activity entry is reported as “Active” in data set [16] and 68 pmol in the data set with DU-145 [17]. Also, the inhibition at 50 µM in data set [21] is 45%.

For `CC(N)CCNCCCCNCCC(C)N` (stereo unspecified), the Drug uptake in data set [1] amounted to 217 pmol; in [2], 168 pmol; in data set [9], 70 pmol. For the same compound, the Activity in the data set with DU-145 [19] is reported as <3 pmol; with DU-145 [3], 15 pmol; with DU-145 [4] it was 27 pmol; in the data set with DU-145 [5], “Non-Toxic”; with DU-145 [6], 105 pmol; with DU-145 [7] it was 5 pmol. In addition, the Activity entry with DU-145 [8] is reported as “Non-Toxic”; in the data set with DU-145 [11], 13 pmol; in the data set with DU-145 [12], <3 pmol; in the data set with DU-145 [23], <3 pmol; with DU-145 [14], 3 pmol; in the data set on DU-145 [15], 84 pmol. The figures for the Activity entry (in data set [16]; in the data set on DU-145 [17]) were “Active” and 19 pmol, respectively. In addition, the Drug metabolism in [10] stood at 4 pmol; in data set [22] it was 10 pmol. Moreover, in data set [13], the “inhibition (INH)” value is “Not Active”.
